# Bioassay records from PubChem BioAssay.
# T cruzi growth-1: blocks T. cruzi growth in NIH3T3 culture; T. cruzi beta-gal in NIH3T3, GalScreen luminescence, 90 h; inhibition, % at 8.34 µM; 77,000 tested, 5.9% active;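 active means mean inhibition above about 93%, with at least 55% of replicates each passing it, limit read from the data, passing the limit was not always enough; inconclusive means only one of those two conditions holds; inactive means neither condition holds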
# KDM4C inh: inhibitors of human demethylase GASC-1 KDM4C. Q9H3R0. GST-KDM4C 2-372, H3K9me3 peptide, LANCE TR-FRET. inhibition, % at 12.5 µM. 96,000 tested, 0.15% active;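 active means mean replicate inhibition above about 25%, with at least 55% of replicates also reaching it, limit read from the data, passing the limit was not always enough; inconclusive means only one of those two conditions met; inactive means neither condition met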
# Target sequence (Q9H3R0 2-372 limits assumed): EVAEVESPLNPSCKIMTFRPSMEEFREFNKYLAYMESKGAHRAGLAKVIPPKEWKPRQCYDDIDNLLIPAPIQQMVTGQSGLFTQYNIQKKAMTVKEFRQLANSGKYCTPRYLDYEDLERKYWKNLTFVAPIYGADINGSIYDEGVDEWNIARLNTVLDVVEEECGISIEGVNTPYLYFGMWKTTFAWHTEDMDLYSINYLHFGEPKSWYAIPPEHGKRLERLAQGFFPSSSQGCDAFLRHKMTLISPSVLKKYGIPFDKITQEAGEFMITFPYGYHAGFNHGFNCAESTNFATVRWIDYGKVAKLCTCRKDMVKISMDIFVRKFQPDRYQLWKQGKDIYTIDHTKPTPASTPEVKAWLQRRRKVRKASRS
#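 Material: GST-tagged GASC-1 (JMJD2C) catalytic fragment, aa 2-372. Input: enzyme final amount 10 nM. Medium: HEPES buffer, pH 7.5, plus ascorbate. Reagent: H3K9me3 peptide substrate, Fe(II), 2-oxoglutarate. Doses: single dose. Times: reaction 30 min RT, detection step 1 h RT. Measured by: LANCE TR-FRET. Evaluation: Fall in 671/618 emission ratio as inhibition.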
# IDH1 mut inh: inhibitors of human IDH1 R132H. inhibition, % at 10 µM. O75874. IDH1 R132H reductase, diaphorase/resazurin fluorescence, 60 min. 70,000 tested, 0.18% active; in the data active means inhibition above about 34%; inconclusive means no clear call, values can overlap the other calls; inactive means below about 11%
# Target sequence (O75874 whole entry R132H): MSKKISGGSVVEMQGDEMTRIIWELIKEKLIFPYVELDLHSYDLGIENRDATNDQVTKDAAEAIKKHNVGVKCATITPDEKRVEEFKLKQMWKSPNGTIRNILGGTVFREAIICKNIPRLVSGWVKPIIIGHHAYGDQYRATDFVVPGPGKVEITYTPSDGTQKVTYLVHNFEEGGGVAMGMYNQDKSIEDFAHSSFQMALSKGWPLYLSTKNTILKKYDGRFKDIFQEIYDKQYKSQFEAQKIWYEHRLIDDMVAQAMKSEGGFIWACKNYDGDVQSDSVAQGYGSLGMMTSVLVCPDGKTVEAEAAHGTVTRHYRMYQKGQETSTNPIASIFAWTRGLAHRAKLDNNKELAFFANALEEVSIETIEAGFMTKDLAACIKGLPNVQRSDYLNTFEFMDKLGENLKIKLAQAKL
# T cruzi growth-2: Trypanosoma cruzi proliferation inhibition; 5,600 tested, 72% active; T. cruzi beta-gal in NIH3T3, GalScreen luminescence, 90 h; inhibition, % at 8.35 µM; shares compounds with T cruzi growth-1;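 active means mean replicate inhibition above about 95% and at least 55% of replicates individually reaching it, limit read from the data; inconclusive means only one of the two criteria is met; inactive means neither criterion is met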
# T cruzi growth-3: Trypanosoma cruzi proliferation inhibition; T. cruzi beta-gal in NIH3T3, GalScreen luminescence, 90 h; shares compounds with T cruzi growth-1; 5,600 tested, 21% active; inhibition, % at 2.09 µM;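 active means mean inhibition above about 95%, with at least 55% of replicates also reaching it, limit read from the data; inconclusive means meets just one of the two conditions; inactive means meets neither condition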
# 3T3 cytotox: cytotoxicity in mouse NIH/3T3 fibroblasts; 5,600 tested, 14% active; cytotoxicity (signal decrease), % at 8.35 µM; shares compounds with T cruzi growth-1; NIH/3T3 viability, CellTiter-Glo ATP luminescence, 90 h;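 active means mean signal decrease across replicates above about 35% based on untreated-well scatter, with enough replicates individually passing, limit read from the data; inconclusive means no rule stated though some were filed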
# NIH3T3 tox 2: NIH/3T3 (mouse) viability loss; AID 651744; inhibition, % at 24.9 µM; NIH/3T3 viability, CellTiter-Glo ATP luminescence, 90 h; 5,600 tested, 56% active; shares compounds with T cruzi growth-1;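 active means mean loss of cell viability signal at or above a set limit, and enough replicates individually reaching it; inconclusive means meets only the mean limit or only the replicate share; inactive means meets neither condition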
# Hits are given with their value; i = inactive; ? = inconclusive; nt = not tested or not shown. This excerpt belongs to a sample that is enriched for hits.
SMILES,T cruzi growth-1,KDM4C inh,IDH1 mut inh,T cruzi growth-2,T cruzi growth-3,3T3 cytotox,NIH3T3 tox 2
CCC(=O)N(C)C[C@H]1Oc2cc(/C=C/c3ccccc3)ccc2S(=O)(=O)N([C@@H](C)CO)C[C@@H]1C,i,i,i,nt,nt,nt,nt
COc1ccccc1C#Cc1ccc([C@@H]2[C@H](C#N)N(C(=O)C3CCC3)[C@H]2CO)cc1,?,i,nt,102.9,111.2,i,28.2
C[C@@H]1CN([C@H](C)CO)C(=O)c2cccc(NC(=O)Nc3ccc(C(F)(F)F)cc3)c2O[C@@H]1CN(C)S(=O)(=O)c1ccc(Cl)cc1,107.9,nt,i,102.8,107.0,i,104.6
O=C(NCC(F)(F)F)[C@H]1[C@H](CO)[C@H]2Cn3c(cccc3=O)[C@@H]1N2C(=O)C1CCC1,i,i,nt,nt,nt,nt,nt
CCCC#Cc1ccc([C@@H]2[C@@H](CO)N3CCCCN(Cc4cccnc4)C[C@@H]23)cc1,i,i,nt,nt,nt,nt,nt
CCOc1ccc(-c2nc(C#N)c(NCCCN(CC)CC)o2)cc1,nt,nt,i,nt,nt,nt,nt
C[C@@H]1CN([C@H](C)CO)C(=O)c2cccc(NC(=O)Nc3cccc4ccccc34)c2O[C@@H]1CN(C)S(=O)(=O)c1ccccc1,i,i,nt,nt,nt,nt,nt
COc1ccccc1-c1ccc2c(c1)O[C@@H](CN(C)S(=O)(=O)c1ccc(C)cc1)[C@@H](C)CN([C@H](C)CO)S2(=O)=O,126.3,i,i,102.7,i,i,36.6
O=C(C[C@H]1C[C@@H]2c3cc(NC(=O)Nc4ccc(C(F)(F)F)cc4)ccc3O[C@@H]2[C@H](CO)O1)NCc1ccc(Cl)cc1,?,i,i,107.7,i,i,i
CN1C(=O)c2cc(NC(=O)c3ccc(F)cc3)ccc2OC[C@H]2O[C@H](CC(=O)NCC3CCCCC3)CC[C@@H]21,i,i,nt,nt,nt,nt,nt
COc1ccc(NC(=O)Nc2ccc3c(c2)C(=O)N([C@@H](C)CO)C[C@H](C)[C@@H](CN(C)C(=O)Nc2ccccc2)OCCCC[C@H](C)O3)cc1,i,i,i,nt,nt,nt,nt
CCC(=O)N1[C@H](C#N)[C@H](c2ccccc2-c2cccc(C)c2)[C@@H]1CO,nt,i,nt,nt,nt,nt,nt
COc1cccc(CN2CCCCN3[C@H](CO)[C@@H](c4ccc(C#Cc5cccnc5)cc4)[C@@H]3C2)c1,116,i,nt,104,i,i,104
O=C(C[C@H]1CC[C@@H](NC(=O)Nc2ccc(F)cc2)[C@@H](CO)O1)NCc1cccc(F)c1,nt,i,i,nt,nt,nt,nt
O=C(NCC1CCCCC1)[C@@H]1[C@@H](CO)[C@@H]2Cn3c(cccc3=O)[C@@H]2N1C(=O)CC1CC1,i,i,nt,nt,nt,nt,nt
CC(C)NC(=O)N(C)C[C@H]1OCCCC[C@@H](C)Oc2ccc(NS(=O)(=O)c3cn(C)cn3)cc2C(=O)N([C@@H](C)CO)C[C@H]1C,nt,i,nt,nt,nt,nt,nt
C[C@@H]1CCCCO[C@H](CN(C)S(=O)(=O)c2ccc(Cl)cc2)[C@H](C)CN([C@@H](C)CO)C(=O)c2cc(NC(=O)Nc3ccc4c(c3)OCO4)ccc2O1,100,i,nt,105,113,i,i
O=C(c1cccc(F)c1)N1CCCCN2[C@@H](CO)[C@H](c3ccc(-c4ccccc4)cc3)[C@@H]2C1,102.7,i,nt,104.6,i,i,91.1
CCCC#Cc1ccc2c(c1)O[C@@H](CN(C)C(=O)c1ccncc1)[C@H](C)CN([C@@H](C)CO)S2(=O)=O,i,i,i,nt,nt,nt,nt
Cc1ccccc1-c1ccc(C2[C@@H]3CN(C(=O)Nc4cccc(F)c4)C[C@H]2N3)cc1 (stereo not given in full),nt,i,nt,nt,nt,nt,nt
CN1c2ccc(-c3ccccc3)cc2[C@H]2[C@H](CCN2C(=O)Cc2cccnc2)[C@@H]1CO,107,i,nt,111,97,i,i
Cc1ccc(S(=O)(=O)Nc2ccc3c(c2)C(=O)N([C@@H](C)CO)C[C@@H](C)[C@@H](CN(C)C(=O)CCC(F)(F)F)OCCCC[C@@H](C)O3)cc1,i,i,i,nt,nt,nt,nt
COc1ccc(C#Cc2ccc([C@@H]3[C@H]4CN(Cc5ccncc5)CCCCN4[C@H]3CO)cc2)cc1,i,i,nt,nt,nt,nt,nt
Cc1ccc(-c2cnc3c(c2)C(=O)N([C@H](C)CO)C[C@@H](C)[C@H](CN(C)C(=O)c2cccc(F)c2)O3)cc1,nt,i,i,nt,nt,nt,nt
CCCC(=O)Nc1ccc2c(c1)OC[C@@H](C)NC[C@@H](C)[C@@H](OC)CN(C)C2=O,i,i,i,nt,nt,nt,nt
SMILES,T cruzi growth-1,KDM4C inh,IDH1 mut inh,T cruzi growth-2,T cruzi growth-3,3T3 cytotox,NIH3T3 tox 2
CN(C)C(=O)c1cccc(-c2ccc([C@@H]3[C@@H](CO)N4CCCCN(C(=O)C5CCC5)C[C@@H]34)cc2)c1,i,i,nt,nt,nt,nt,nt
OC[C@H]1[C@H](c2ccc(C#CC3(O)CCCC3)cc2)[C@H]2CN(Cc3cccnc3)CCCCN21,i,i,nt,nt,nt,nt,nt
CC(C)NC(=O)Nc1ccc2c(c1)C(=O)N([C@H](C)CO)C[C@@H](C)[C@H](CN(C)C(=O)Nc1ccc(C(F)(F)F)cc1)OCCCC[C@@H](C)O2,i,i,nt,nt,nt,nt,nt
C[C@@H]1CCCCO[C@@H](CN(C)Cc2ccc(C(=O)O)cc2)[C@H](C)CN([C@@H](C)CO)C(=O)c2cc(NC(=O)c3ccncc3)ccc2O1,i,i,i,nt,nt,nt,nt
C[C@H]1CN([C@@H](C)CO)C(=O)c2cc(NS(=O)(=O)c3cn(C)cn3)ccc2O[C@@H]1CN(C)Cc1ccc(C(=O)Nc2ccccc2N)cc1,?,i,i,i,i,i,i
C[C@H](O)C#Cc1ccc([C@H]2[C@H](CO)N3CCCCN(S(=O)(=O)Cc4ccccc4)C[C@@H]23)cc1,i,i,nt,nt,nt,nt,nt
O=C(C[C@@H]1C[C@H]2c3cc(NC(=O)NC4CCCCC4)ccc3O[C@H]2[C@@H](CO)O1)NCc1ccccc1,i,i,i,nt,nt,nt,nt
O=C(C[C@@H]1CC[C@@H]2[C@H](COC[C@@H](O)CN2Cc2ccc(Oc3ccccc3)cc2)O1)Nc1nccs1,107.9,i,nt,101.9,i,i,i
O=C(COc1ccc2c(-c3ccccc3)cc(=O)oc2c1)c1ccccc1,nt,nt,i,nt,nt,nt,nt
C[C@@H]1CCCCO[C@H](CN(C)CC2CCCCC2)[C@@H](C)CN([C@@H](C)CO)C(=O)c2cc(NS(=O)(=O)c3cn(C)cn3)ccc2O1,i,i,nt,nt,nt,nt,nt
COc1ccccc1-c1ccc2c(c1)O[C@H](CN(C)S(=O)(=O)c1ccccc1)[C@@H](C)CN([C@@H](C)CO)S2(=O)=O,93,nt,nt,95,i,36,47
C[C@H]1CN([C@@H](C)CO)C(=O)c2cccc(NS(=O)(=O)c3ccc(Cl)cc3)c2O[C@H]1CN(C)Cc1ccc(C(=O)Nc2ccccc2N)cc1,104,i,i,i,i,i,39
CC(C)CC#Cc1ccc2c(c1)O[C@H](CN(C)C(=O)C1CCCCC1)[C@@H](C)CN([C@H](C)CO)S2(=O)=O,118,i,i,106,107,i,105
O=C(Nc1ccccc1)N[C@H]1CC[C@H](CCNS(=O)(=O)c2cccc(F)c2)O[C@@H]1CO,i,i,i,nt,nt,nt,nt
N#C[C@@H]1[C@@H](c2ccc(C#CC3CCCC3)cc2)[C@H](CO)N1C(=O)c1cccc(F)c1,nt,i,nt,nt,nt,nt,nt
C[C@H](NC(=O)C[C@H]1C[C@@H]2c3cc(NC(=O)Nc4ccc(C(F)(F)F)cc4)ccc3O[C@@H]2[C@H](CO)O1)c1ccccc1,?,i,i,101.9,i,47.7,70.7
COc1cccc(S(=O)(=O)N2CC[C@@H]3[C@H](CO)N(C)c4ccc(C#Cc5cccnc5)cc4[C@@H]32)c1,i,i,nt,nt,nt,nt,nt
